This is an account of results in ChEMBL document CHEMBL1759907, “Identification and optimization of tetrahydro-2H-3-benzazepin-2-ones as squalene synthase inhibitors” (Bioorg Med Chem Lett, 2011).

One may read the IC50 as the concentration that gives 50% inhibition. Broadly, the inhibition in vivo is the percentage by which the read-out fell short of the control.

The target of one data set is T1, Squalene synthase (Homo sapiens, UniProt P37268).
T1 sequence (P37268 whole entry): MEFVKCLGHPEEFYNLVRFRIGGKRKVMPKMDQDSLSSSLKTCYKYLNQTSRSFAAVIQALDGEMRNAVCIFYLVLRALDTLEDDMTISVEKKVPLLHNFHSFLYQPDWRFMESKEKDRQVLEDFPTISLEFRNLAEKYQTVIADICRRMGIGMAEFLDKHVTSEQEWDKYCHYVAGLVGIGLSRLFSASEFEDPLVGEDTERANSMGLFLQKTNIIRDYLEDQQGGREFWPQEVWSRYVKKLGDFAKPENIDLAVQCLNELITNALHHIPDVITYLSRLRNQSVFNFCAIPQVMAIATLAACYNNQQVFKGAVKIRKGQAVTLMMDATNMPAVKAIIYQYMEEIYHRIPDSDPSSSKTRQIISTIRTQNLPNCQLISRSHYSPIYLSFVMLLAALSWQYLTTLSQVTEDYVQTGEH
Nature of the data set: Inhibition of squalene synthase assessed as conversion of […] to [3H]squalene after 10 mins by scintillation counting. The method in brief:
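Reaction started with farnesyl pyrophosphate plus 0.2 nM trans,trans-[1-3H]-FPP and run for 10 min at 37 °C. Extracted with chloroform/methanol/5 N NaOH, adjusted to 2 mM squalene; organic phase counted by scintillation. Mean of three experiments.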

Data set [1] is described as follows: Metabolic stability in human liver microsomes assessed as compound remaining after 60 mins. Particulars: read-out: Stability. It is filed as ADME, Microsome.
In the next data set the test system is Mus musculus. Nature of the data set: Inhibition of hepatic cholesterol biosynthesis in NMRI mouse at 3 mg/kg, po administered 1 hr before administering [14C]mevalonate as substrate measured after 10 mins. It is filed as functional.

With `COc1ccccc1[C@H]1CN(CC(=O)O)C(=O)[C@H](CC(C)C)c2ccc(Cl)cc21` (racemic), the IC50 at Squalene synthase was found to be 1900 nM.
As to `CC(C)C[C@H]1C(=O)N(CC(=O)NCCCCCC(=O)O)C[C@H](c2ccccc2Cl)c2cc(Cl)ccc21` (racemic), on Squalene synthase, the IC50 was determined as 2400 nM.
Still for that read-out and setting: next, `CC(C)C[C@H]1C(=O)N(CC(=O)O)C[C@H](c2ccccc2Cl)c2ccccc21` (racemic): over 20000 nM.
Same read-out and setting: next, `C=C(C)C[C@H]1C(=O)N(CC(=O)O)C[C@H](c2ccccc2Cl)c2cc(Cl)ccc21` (racemic): 5500 nM; `CC(C)C[C@H]1C(=O)N(CC(=O)O)C[C@H](c2ccccc2Br)c2cc(Cl)ccc21` (racemic): 2200 nM.
As to `COc1cccc([C@@H]2CN(CC(=O)N3CCC(C(=O)O)CC3)C(=O)[C@H](CC(C)C)c3ccc(Cl)cc32)c1OC`, the IC50 on Squalene synthase came to 220 nM. In data set [1], the remaining at 1 h was 89%. The compound further gave an inhibition in vivo at 3 mg/kg in the data set with Mus musculus of 47%.
With `COc1cccc([C@H]2CN(CC(=O)N3CCC(C(=O)O)CC3)C(=O)[C@@H](CC(C)C)c3ccc(Cl)cc32)c1OC`, the IC50 at Squalene synthase was over 20000 nM.
As for `CC(C)C[C@H]1C(=O)N(CC(=O)O)C[C@H](c2ccccc2Cl)c2cc(F)ccc21` (racemic), the IC50 at Squalene synthase was over 20000 nM.
On to `CCOC(=O)CN1C[C@H](c2ccccc2Cl)c2cc(Cl)ccc2[C@@H](CC(C)C)C1=O` (racemic), for which the IC50 at Squalene synthase is over 20000 nM.
With `Cc1ccc2c(c1)[C@@H](c1ccccc1Cl)CN(CC(=O)O)C(=O)[C@@H]2CC(C)C` (racemic), on Squalene synthase, the IC50 is over 20000 nM.
In the case of `CC(C)(O)C[C@H]1C(=O)N(CC(=O)O)C[C@H](c2ccccc2Cl)c2cc(Cl)ccc21` (racemic), at Squalene synthase, the half-maximal inhibitory concentration (IC50) is over 20000 nM.
The same measure, in the same setting: next, `COc1cccc([C@H]2CN(CC(=O)O)C(=O)[C@H](CC(C)C)c3ccc(Cl)cc32)c1OC` (racemic): 1200 nM.
With `CC(C)C[C@H]1C(=O)N(CC(=O)N2CCC(CC(=O)O)CC2)C[C@H](c2ccccc2Cl)c2cc(Cl)ccc21` (racemic), on Squalene synthase, the 50% inhibitory concentration (IC50) was determined as 1400 nM. Moreover, in data set [1], the remaining at 1 h is 70%. The compound further came in with an inhibition in vivo at 3 mg/kg in the data set on Mus musculus of 25%.
In the case of `COc1ccccc1[C@H]1CN(CC(=O)N2CCCCC2)C(=O)[C@H](CC(C)C)c2ccc(Cl)cc21` (racemic), the IC50 at Squalene synthase was 370 nM. Moreover, the remaining at 1 h in data set [1] worked out at 2%.
The like results for `CC(C)C[C@H]1C(=O)N(CC(=O)O)C[C@H](c2ccccc2Cl)c2cc(Cl)ccc21` (racemic) were, in that order, 3300 nM and 60%.
For `COc1ccccc1[C@H]1CN(CC(=O)N2CCC(C(=O)O)CC2)C(=O)[C@H](CC(C)C)c2ccc(Cl)cc21` (racemic), on Squalene synthase, the IC50 came out at 500 nM. For the same compound, in data set [1], the remaining at 1 h is 72%. Also, in the data set with Mus musculus, testing at 3 mg/kg gave an inhibition in vivo of 39%.
With `O=C(O)CN1C[C@H](c2ccccc2Cl)c2cc(Cl)ccc2[C@@H](Cc2ccccc2)C1=O` (racemic), the half-inhibitory concentration (IC50) on Squalene synthase was over 20000 nM.
Take `CC(C)C[C@H]1C(=O)N(CC(=O)O)C[C@H](c2ccccc2)c2cc(Cl)ccc21` (racemic): at Squalene synthase, the IC50 was 15300 nM.
For the compound `CC(C)C[C@H]1C(=O)N(CC(=O)N2CCC(C(=O)O)CC2)C[C@H](c2ccccc2Cl)c2cc(Cl)ccc21` (racemic), the IC50 at Squalene synthase came out at 930 nM. The remaining at 1 h in data set [1] was found to be 53%. Further, 3 mg/kg produced 25% inhibition in vivo in the data set with Mus musculus.
Consider `COc1cccc([C@H]2CN(CC(=O)N3CCC(C(=O)O)CC3)C(=O)[C@H](CC(C)C)c3ccc(Cl)cc32)c1OC` (racemic), for which the concentration for half-maximal inhibition (IC50) at Squalene synthase is 450 nM. Moreover, in data set [1], the remaining at 1 h came out at 78%.
